# Assay results gathered from unrelated publications.
# Each line is one published result; the experiments were not run side by side.
# Target: Serine/threonine-protein kinase Nek9 (NEK9, Homo sapiens, UniProt Q8TD19)
# Residues used in one study (Q8TD19 1-979): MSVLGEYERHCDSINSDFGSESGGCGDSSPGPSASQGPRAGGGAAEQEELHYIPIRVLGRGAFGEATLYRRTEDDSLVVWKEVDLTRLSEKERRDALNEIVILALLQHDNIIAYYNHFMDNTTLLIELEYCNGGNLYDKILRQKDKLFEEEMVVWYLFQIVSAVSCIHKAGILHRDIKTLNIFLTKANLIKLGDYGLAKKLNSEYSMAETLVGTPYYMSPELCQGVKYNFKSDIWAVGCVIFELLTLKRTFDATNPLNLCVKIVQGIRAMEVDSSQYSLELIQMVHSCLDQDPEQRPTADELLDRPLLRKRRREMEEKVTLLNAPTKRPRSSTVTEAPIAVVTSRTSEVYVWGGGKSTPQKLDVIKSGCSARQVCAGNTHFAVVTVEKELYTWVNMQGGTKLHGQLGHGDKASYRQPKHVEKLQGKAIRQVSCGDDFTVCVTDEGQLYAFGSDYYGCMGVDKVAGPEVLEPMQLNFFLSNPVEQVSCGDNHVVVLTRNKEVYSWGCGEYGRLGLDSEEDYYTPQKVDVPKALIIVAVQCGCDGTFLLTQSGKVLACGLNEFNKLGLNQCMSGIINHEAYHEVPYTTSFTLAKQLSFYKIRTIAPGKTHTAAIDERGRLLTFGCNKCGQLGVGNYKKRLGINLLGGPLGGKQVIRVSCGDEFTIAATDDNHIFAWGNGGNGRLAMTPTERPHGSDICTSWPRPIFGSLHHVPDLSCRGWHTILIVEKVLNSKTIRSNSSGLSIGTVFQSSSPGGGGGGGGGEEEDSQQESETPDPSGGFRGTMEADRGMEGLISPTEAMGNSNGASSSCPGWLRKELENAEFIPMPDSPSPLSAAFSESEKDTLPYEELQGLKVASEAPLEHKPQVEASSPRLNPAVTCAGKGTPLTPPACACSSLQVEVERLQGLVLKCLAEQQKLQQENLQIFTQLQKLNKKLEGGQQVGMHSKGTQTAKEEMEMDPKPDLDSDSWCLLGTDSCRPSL
Compound,assay,conditions,remaining binding
CCCOc1ccc([C@H]2[C@H](C(=O)O)[C@@H](c3ccc4c(c3)OCO4)CN2CC(=O)Nc2c(CC)cccc2CC)cc1,"cell-free assay, competition with immobilised ligand",1 µM,95%
O=C(c1ccc(Nc2ncc(Cl)c(-c3ccc(Cl)s3)n2)cc1)N1CCC(N2CCCC2)CC1,"binding, competition with immobilised ligand",1 µM,23%
CC1CCCN1c1nccc(-c2cnn3ncccc23)n1 (stereo not shown),binding,1 µM,100%
COc1ccc2cc(OCC3(C(=O)O)CN(C(=O)c4ccc(F)cc4)C3)ccc2c1,"cell-free assay, competition with immobilised ligand",1 µM,100%
C=CC(=O)N1CCC(C(=O)NCC(=O)N2CCN(c3nc(-c4cnc(N)nc4C(F)F)nc(N4CCOCC4)n3)CC2)CC1,"binding, competition with immobilised ligand",1 µM,100%
Cc1cnn2ncc(-c3ccnc(N(C)C)n3)c2c1,binding,1 µM,100%
Nc1ncc2c(n1)-c1c([nH]c3ccc(C#CC4CC4)cc13)CCCC2,"binding, competition with immobilised ligand",1 µM,91%
O=C(c1ccc(Nc2nccc(-c3cc4ccccc4s3)n2)cc1)N1CCC(N2CCCC2)CC1,"binding, competition with immobilised ligand",1 µM,100%
C[C@@H]1CCN(c2nccc(-c3cnn4ncccc34)n2)C1,binding,1 µM,81%
O=C(Nc1c[nH]nc1C(=O)NC1CCNCC1)c1cc(F)cc(F)c1,"binding, competition with immobilised ligand",1 µM,100%
Cc1nc(Cc2cccc(C(F)(F)F)c2)sc1-c1ccc(C(N)=O)nc1,"cell-free assay, competition with immobilised ligand",1 µM,100%
CNC(=O)[C@@H]1CC[C@@H](n2c(-c3ccc4cnccc4c3)nc3ccc(C(=O)NCc4cccc(C(N)=O)c4)cc32)C1,"binding, competition with immobilised ligand",1 µM,100%
NS(=O)(=O)c1cc(NC(=O)C2(c3ccccc3Cl)CC2)ccc1Oc1cccc(Cl)c1,"cell-free assay, competition with immobilised ligand",1 µM,94%
COc1cnc(Nc2cccc(S(N)(=O)=O)c2)nc1N1CCN(c2ccccc2)CC1,"binding, competition with immobilised ligand",1 µM,83%
CN(C)c1nccc(-c2cnn3ncccc23)n1,binding,1 µM,100%
C[C@@H](c1ccc(-n2cnc3c(N)ncnc32)cc1)N1CCc2nn(C)c(Cc3ccccc3)c2C1=O,"binding, competition with immobilised ligand",0.1 µM,94%
CC(=O)Nc1c(C(C)=O)c(=O)n(C)c2nc(-c3ccc(Cl)cc3Cl)c(-c3ccc(Cl)cc3)cc12,"cell-free assay, competition with immobilised ligand",1 µM,100%
c1cncc(-c2cccc(Nc3nccc(NC4CCCCC4)n3)c2)c1,"binding, competition with immobilised ligand",10 µM,95%
CN(C)c1ncc(F)c(-c2cnn3ncccc23)n1,binding,1 µM,100%
O=C(c1ccc(Nc2ncc(Cl)c(-c3cc4ccccc4s3)n2)cc1)N1CCC(N2CCCC2)CC1,"binding, competition with immobilised ligand",1 µM,33%
O=C1NC(c2ccccn2)Sc2ccccc21 (stereo not shown),"cell-free assay, competition with immobilised ligand",1 µM,75%
COc1ccnn2ncc(-c3ccnc(N(C)C)n3)c12,binding,1 µM,100%
